Source: ChEMBL document CHEMBL4400530, “Synthesis and structure-activity relationship studies of water-soluble β-cyclodextrin-glycyrrhetinic acid conjugates as potential anti-influenza virus agents” (Eur J Med Chem, 2019)
The source made the active and inactive calls. No cut-off for these calls is given here.

Experiments:
MDCK = experiment: Cytotoxicity against MDCK cells assessed as effect on cell viability at 50 uM measured after 36 hrs by CellTiter-Glo assay; type: cell-based, Canis lupus familiaris; conditions: dog
Procedure, shortened: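 MDCK cells (1 × 10⁴ per well) left to adhere 24 h at 37 °C, 5% CO₂. Medium then replaced with fresh medium containing compound at 50 μM, in triplicate. Controls received medium with 1% DMSO. Plates incubated 36 h at 37 °C, 5% CO₂, then viability read by CellTiter-Glo luminescence.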

Influenza A virus = experiment: Antiviral activity against Influenza A virus (A/WSN/33(H1N1)) infected in MDCK cells assessed as reduction in virus-induced cytopathic effect at 50 uM after 40 hrs by CellTiter-Glo assay; type: functional, organism-based; conditions: A/WSN/1933(H1N1)
Procedure, shortened: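 MDCK cells seeded, grown overnight, then infected with A/WSN/33 (H1N1) at MOI 0.1 in DMEM with 1% FBS, 2 μg/mL TPCK-treated trypsin and test compound (final DMSO 1%). Compounds screened at a single 50 μM concentration. Incubation 40 h, then viability read by CellTiter-Glo luminescence. Oseltamivir positive control, DMSO negative control. Virus stock titres determined in MDCK cells by Reed and Muench.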

**Q.** What does the source list for `CC1(C)[C@@H](O)CC[C@]2(C)[C@H]3C(=O)C=C4[C@@H]5C[C@@](C)(C(=O)NCCOCc6cn(C[C@H]7O[C@@H]8O[C@H]9[C@H](O)[C@@H](O)[C@@H](O[C@H]%10[C@H](O)[C@@H](O)[C@@H](O[C@H]%11[C@H](O)[C@@H](O)[C@@H](O[C@H]%12[C@H](O)[C@@H](O)[C@@H](O[C@H]%13[C@H](O)[C@@H](O)[C@@H](O[C@H]%14[C@H](O)[C@@H](O)[C@@H](O[C@H]7[C@H](O)[C@H]8O)O[C@@H]%14CO)O[C@@H]%13CO)O[C@@H]%12CO)O[C@@H]%11CO)O[C@@H]%10CO)O[C@@H]9CO)nn6)CC[C@]5(C)CC[C@@]4(C)[C@]3(C)CC[C@@H]12`?
**A.** Activity (MDCK): Non-Toxic; Activity (Influenza A virus): Active

**Q.** How did the Activity (MDCK) turn out when `CC1(C)[C@@H](OCc2cn(C[C@H]3O[C@@H]4O[C@H]5[C@H](O)[C@@H](O)[C@@H](O[C@H]6[C@H](O)[C@@H](O)[C@@H](O[C@H]7[C@H](O)[C@@H](O)[C@@H](O[C@H]8[C@H](O)[C@@H](O)[C@@H](O[C@H]9[C@H](O)[C@@H](O)[C@@H](O[C@H]%10[C@H](O)[C@@H](O)[C@@H](O[C@H]3[C@H](O)[C@H]4O)O[C@@H]%10CO)O[C@@H]9CO)O[C@@H]8CO)O[C@@H]7CO)O[C@@H]6CO)O[C@@H]5CO)nn2)CC[C@]2(C)[C@H]3C(=O)C=C4[C@@H]5C[C@@](C)(C(=O)O)CC[C@]5(C)CC[C@@]4(C)[C@]3(C)CC[C@@H]12` was run?
**A.** The Activity was “Non-Toxic”.

**Q.** And the Activity (Influenza A virus)?
**A.** The Activity was “Active”.

**Q.** What does the source list for `CC(=O)OC[C@H]1O[C@@H]2O[C@H]3[C@H](OC(C)=O)[C@@H](OC(C)=O)[C@@H](O[C@H]4[C@H](OC(C)=O)[C@@H](OC(C)=O)[C@@H](O[C@H]5[C@H](OC(C)=O)[C@@H](OC(C)=O)[C@@H](O[C@H]6[C@H](OC(C)=O)[C@@H](OC(C)=O)[C@@H](O[C@H]7[C@H](OC(C)=O)[C@@H](OC(C)=O)[C@@H](O[C@H]8[C@H](OC(C)=O)[C@@H](OC(C)=O)[C@@H](O[C@H]1[C@H](OC(C)=O)[C@H]2OC(C)=O)O[C@@H]8COC(C)=O)O[C@@H]7COC(C)=O)O[C@@H]6COC(C)=O)O[C@@H]5Cn1cc(COCCNC(=O)[C@@]2(C)CC[C@]5(C)CC[C@]6(C)C(=CC(=O)[C@@H]7[C@@]8(C)CC[C@H](O)C(C)(C)[C@@H]8CC[C@]76C)[C@@H]5C2)nn1)O[C@@H]4COC(C)=O)O[C@@H]3COC(C)=O`?
**A.** Activity (MDCK): Non-Toxic; Activity (Influenza A virus): Active

**Q.** With `CC1(C)[C@@H](O)CC[C@]2(C)[C@H]3C(=O)C=C4[C@@H]5C[C@@](C)(C(=O)NCc6cn(C[C@H]7O[C@@H]8O[C@H]9[C@H](O)[C@@H](O)[C@@H](O[C@H]%10[C@H](O)[C@@H](O)[C@@H](O[C@H]%11[C@H](O)[C@@H](O)[C@@H](O[C@H]%12[C@H](O)[C@@H](O)[C@@H](O[C@H]%13[C@H](O)[C@@H](O)[C@@H](O[C@H]%14[C@H](O)[C@@H](O)[C@@H](O[C@H]7[C@H](O)[C@H]8O)O[C@@H]%14CO)O[C@@H]%13CO)O[C@@H]%12CO)O[C@@H]%11CO)O[C@@H]%10CO)O[C@@H]9CO)nn6)CC[C@]5(C)CC[C@@]4(C)[C@]3(C)CC[C@@H]12` as the molecule, how does the Activity (MDCK) read?
**A.** The Activity was “Non-Toxic”.

**Q.** What about the Activity (Influenza A virus) of the same molecule?
**A.** Its Activity is “Active”.

**Q.** Which Activity (MDCK) does the source give for `CC1(C)[C@@H](O)CC[C@]2(C)[C@H]3C(=O)C=C4[C@@H]5C[C@@](C)(C(=O)NCCOCCOCCOCCOCc6cn(C[C@H]7O[C@@H]8O[C@H]9[C@H](O)[C@@H](O)[C@@H](O[C@H]%10[C@H](O)[C@@H](O)[C@@H](O[C@H]%11[C@H](O)[C@@H](O)[C@@H](O[C@H]%12[C@H](O)[C@@H](O)[C@@H](O[C@H]%13[C@H](O)[C@@H](O)[C@@H](O[C@H]%14[C@H](O)[C@@H](O)[C@@H](O[C@H]7[C@H](O)[C@H]8O)O[C@@H]%14CO)O[C@@H]%13CO)O[C@@H]%12CO)O[C@@H]%11CO)O[C@@H]%10CO)O[C@@H]9CO)nn6)CC[C@]5(C)CC[C@@]4(C)[C@]3(C)CC[C@@H]12` here?
**A.** The Activity was “Non-Toxic”.

**Q.** And the Activity (Influenza A virus)?
**A.** Its Activity is “Active”.

**Q.** Which results are given for `CC(=O)OC[C@H]1O[C@@H]2O[C@H]3[C@H](OC(C)=O)[C@@H](OC(C)=O)[C@@H](O[C@H]4[C@H](OC(C)=O)[C@@H](OC(C)=O)[C@@H](O[C@H]5[C@H](OC(C)=O)[C@@H](OC(C)=O)[C@@H](O[C@H]6[C@H](OC(C)=O)[C@@H](OC(C)=O)[C@@H](O[C@H]7[C@H](OC(C)=O)[C@@H](OC(C)=O)[C@@H](O[C@H]8[C@H](OC(C)=O)[C@@H](OC(C)=O)[C@@H](O[C@H]1[C@H](OC(C)=O)[C@H]2OC(C)=O)O[C@@H]8COC(C)=O)O[C@@H]7COC(C)=O)O[C@@H]6COC(C)=O)O[C@@H]5Cn1cc(CN2CCN(CCNC(=O)[C@@]5(C)CC[C@]6(C)CC[C@]7(C)C(=CC(=O)[C@@H]8[C@@]9(C)CC[C@H](O)C(C)(C)[C@@H]9CC[C@]87C)[C@@H]6C5)CC2)nn1)O[C@@H]4COC(C)=O)O[C@@H]3COC(C)=O`?
**A.** Activity (MDCK): Non-Toxic; Activity (Influenza A virus): inactive

**Q.** `CC(=O)OC[C@H]1O[C@@H]2O[C@H]3[C@H](OC(C)=O)[C@@H](OC(C)=O)[C@@H](O[C@H]4[C@H](OC(C)=O)[C@@H](OC(C)=O)[C@@H](O[C@H]5[C@H](OC(C)=O)[C@@H](OC(C)=O)[C@@H](O[C@H]6[C@H](OC(C)=O)[C@@H](OC(C)=O)[C@@H](O[C@H]7[C@H](OC(C)=O)[C@@H](OC(C)=O)[C@@H](O[C@H]8[C@H](OC(C)=O)[C@@H](OC(C)=O)[C@@H](O[C@H]1[C@H](OC(C)=O)[C@H]2OC(C)=O)O[C@@H]8COC(C)=O)O[C@@H]7COC(C)=O)O[C@@H]6COC(C)=O)O[C@@H]5Cn1cc(COCCOCCOCCOCCNC(=O)[C@@]2(C)CC[C@]5(C)CC[C@]6(C)C(=CC(=O)[C@@H]7[C@@]8(C)CC[C@H](O)C(C)(C)[C@@H]8CC[C@]76C)[C@@H]5C2)nn1)O[C@@H]4COC(C)=O)O[C@@H]3COC(C)=O` was tested. Which Activity (MDCK) did it give?
**A.** The Activity was “Non-Toxic”.

**Q.** And the Activity (Influenza A virus)?
**A.** Its Activity is “Active”.

**Q.** With `CC(=O)OC[C@H]1O[C@@H]2O[C@H]3[C@H](OC(C)=O)[C@@H](OC(C)=O)[C@@H](O[C@H]4[C@H](OC(C)=O)[C@@H](OC(C)=O)[C@@H](O[C@H]5[C@H](OC(C)=O)[C@@H](OC(C)=O)[C@@H](O[C@H]6[C@H](OC(C)=O)[C@@H](OC(C)=O)[C@@H](O[C@H]7[C@H](OC(C)=O)[C@@H](OC(C)=O)[C@@H](O[C@H]8[C@H](OC(C)=O)[C@@H](OC(C)=O)[C@@H](O[C@H]1[C@H](OC(C)=O)[C@H]2OC(C)=O)O[C@@H]8COC(C)=O)O[C@@H]7COC(C)=O)O[C@@H]6COC(C)=O)O[C@@H]5Cn1cc(CNC(=O)[C@@]2(C)CC[C@]5(C)CC[C@]6(C)C(=CC(=O)[C@@H]7[C@@]8(C)CC[C@H](O)C(C)(C)[C@@H]8CC[C@]76C)[C@@H]5C2)nn1)O[C@@H]4COC(C)=O)O[C@@H]3COC(C)=O` as the molecule, how does the Activity (MDCK) read?
**A.** The Activity was “Non-Toxic”.

**Q.** What about the Activity (Influenza A virus) of the same molecule?
**A.** The Activity was “Active”.

**Q.** What does the source list for `CC(=O)OC[C@H]1O[C@@H]2O[C@H]3[C@H](OC(C)=O)[C@@H](OC(C)=O)[C@@H](O[C@H]4[C@H](OC(C)=O)[C@@H](OC(C)=O)[C@@H](O[C@H]5[C@H](OC(C)=O)[C@@H](OC(C)=O)[C@@H](O[C@H]6[C@H](OC(C)=O)[C@@H](OC(C)=O)[C@@H](O[C@H]7[C@H](OC(C)=O)[C@@H](OC(C)=O)[C@@H](O[C@H]8[C@H](OC(C)=O)[C@@H](OC(C)=O)[C@@H](O[C@H]1[C@H](OC(C)=O)[C@H]2OC(C)=O)O[C@@H]8COC(C)=O)O[C@@H]7COC(C)=O)O[C@@H]6COC(C)=O)O[C@@H]5Cn1cc(COCCOCCOCCOCCOCCOCCNC(=O)[C@@]2(C)CC[C@]5(C)CC[C@]6(C)C(=CC(=O)[C@@H]7[C@@]8(C)CC[C@H](O)C(C)(C)[C@@H]8CC[C@]76C)[C@@H]5C2)nn1)O[C@@H]4COC(C)=O)O[C@@H]3COC(C)=O`?
**A.** Activity (MDCK): Non-Toxic; Activity (Influenza A virus): Active

**Q.** Which results are given for `CC1(C)[C@@H](O)CC[C@]2(C)[C@H]3C(=O)C=C4[C@@H]5C[C@@](C)(C(=O)NCCOCCOCCOCCOCCOCCOCc6cn(C[C@H]7O[C@@H]8O[C@H]9[C@H](O)[C@@H](O)[C@@H](O[C@H]%10[C@H](O)[C@@H](O)[C@@H](O[C@H]%11[C@H](O)[C@@H](O)[C@@H](O[C@H]%12[C@H](O)[C@@H](O)[C@@H](O[C@H]%13[C@H](O)[C@@H](O)[C@@H](O[C@H]%14[C@H](O)[C@@H](O)[C@@H](O[C@H]7[C@H](O)[C@H]8O)O[C@@H]%14CO)O[C@@H]%13CO)O[C@@H]%12CO)O[C@@H]%11CO)O[C@@H]%10CO)O[C@@H]9CO)nn6)CC[C@]5(C)CC[C@@]4(C)[C@]3(C)CC[C@@H]12`?
**A.** Activity (MDCK): Non-Toxic; Activity (Influenza A virus): Active

**Q.** `CC(=O)OC[C@H]1O[C@@H]2O[C@H]3[C@H](O)[C@@H](O)[C@@H](O[C@H]4[C@H](O)[C@@H](O)[C@@H](O[C@H]5[C@H](O)[C@@H](O)[C@@H](O[C@H]6[C@H](O)[C@@H](O)[C@@H](O[C@H]7[C@H](O)[C@@H](O)[C@@H](O[C@H]8[C@H](O)[C@@H](O)[C@@H](O[C@H]1[C@H](O)[C@H]2O)O[C@@H]8CO)O[C@@H]7CO)O[C@@H]6CO)O[C@@H]5CO)O[C@@H]4CO)O[C@@H]3Cn1cc(CN2CCN(CCNC(=O)[C@@]3(C)CC[C@]4(C)CC[C@]5(C)C(=CC(=O)[C@@H]6[C@@]7(C)CC[C@H](O)C(C)(C)[C@@H]7CC[C@]65C)[C@@H]4C3)CC2)nn1` was tested. Which Activity (MDCK) did it give?
**A.** The Activity was “Non-Toxic”.

**Q.** And the Activity (Influenza A virus)?
**A.** The Activity was “inactive”.
